This note sets out measurements from the array DNA melting data of Ke et al. (doi:10.1101/2024.01.08.574731).

Data set [1] is described as follows: folding enthalpy; higher = less favourable; fluorescence melt of hairpins on a sequencing array, two-state fit. The settings on record: sodium 0.088 M. In short, it runs like this:
(§1)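 Cy3 fluorescence of library hairpins on a sequenced MiSeq flow cell, with annealed Cy3 and quencher oligos, was imaged in 50 mM Na-HEPES pH 8.0, 25 mM NaCl in 2.5 °C steps up to 60 °C. Signals were normalised to pre-quench Cy3 and to control variants. Melting temperature and folding enthalpy came from bootstrapped two-state fits, inverse-variance combined over four replicates. Fitted temperatures were raised by 9.35 °C to match UV melts.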

Data set [2] is described as follows: melting temperature; fluorescence melt of hairpins on a sequencing array, two-state fit, raised by 9.35 °C to match UV melts. The settings on record: sodium 0.088 M. In short, it runs like this: as §1

GATCGGGGCGCCGATC ((((((....)))))): the folding enthalpy in data set [1] is -39 kcal/mol. Further, in data set [2], the Tm stood at 58.4 °C.
On to CGGAGCGGAAACGCCCCG (((.(((....))).))), for which the folding enthalpy in data set [1] is -30.8 kcal/mol. Moreover, the Tm in data set [2] amounted to 55.8 °C.
Turning to ACACGGAAACGTGT (((((....))))), the folding enthalpy in data set [1] was -24 kcal/mol. Moreover, in data set [2], the Tm was found to be 55.1 °C.
Consider GCCCCGCGAAAGCCGAGC ((.(.((....)).).)), for which, in data set [1], the folding enthalpy was -11.3 kcal/mol. For the same sequence, the Tm in data set [2] was 32.1 °C.
In the same order, the values of GATCCCTGCGGGATC ((((((...)))))) are -35.8 kcal/mol and 66.1 °C.
The corresponding values for GCGTCCGAAAGGAACCGC ((((((....)))..))) are -20.3 kcal/mol and 48.5 °C.
On to AGGTAGAAATACCT (((((....))))), for which the folding enthalpy in data set [1] is -14.5 kcal/mol. For the same sequence, the Tm in data set [2] is 33.5 °C.
In the same order, the values of GCTCGGCGAAAGCCTCGC ((..(((....)))..)) are -14.4 kcal/mol and 48.7 °C.
In the same order, the values of GTCAAAGGAAACTTTGAC (((((((....))))))) are -44.9 kcal/mol and 55.8 °C.
On to GCAGACGAAAGTCGTTGC ((((((....)))..))), for which the folding enthalpy in data set [1] was -14.1 kcal/mol. Besides, the Tm in data set [2] is 50.5 °C.
In the same order, the values of GCTGCCGAAAGGCCTAGC ((((((....)))..))) are -14.2 kcal/mol and 41 °C.
GACTTCGGAAACGAAATC ((.((((....)))).)): the folding enthalpy in data set [1] was -22.9 kcal/mol. Moreover, in data set [2], the Tm stood at 31.9 °C.
For the sequence GATCCTTGGAAGGATC ((((((....)))))), in data set [1], the folding enthalpy was -32.1 kcal/mol. Further, the Tm in data set [2] is 52.2 °C.
The corresponding values for GGGGGCGAAAGCCTGCCC ((((((....)))..))) are -13.7 kcal/mol and 43.8 °C.
The corresponding values for GAAGGAGGAAACTCCCTC ((.((((....)))).)) are -12.1 kcal/mol and 28.4 °C.
In the same order, the values of GCGTAACGACGC ((((....)))) are -21.9 kcal/mol and 51.4 °C.
With “CGCGGAAAAACAACAACAACCGCG ((....................))”, in data set [1], the folding enthalpy was -29.6 kcal/mol. Moreover, the Tm in data set [2] turned out to be 37.3 °C.
The corresponding values for GGTCGCGAAAGCGCCACC ((((((....)))..))) are -11.2 kcal/mol and 47.8 °C.
In the same order, the values of GCGGCTAACCGC ((((....)))) are -26.2 kcal/mol and 56.5 °C.
The corresponding values for GTCGACGAAAGTCGCGAC ((((((....)))..))) are -12.6 kcal/mol and 57.4 °C.
Regarding GATCGTAAGACGATC ((((((...)))))), in data set [1], the folding enthalpy is -42.3 kcal/mol. Further, in data set [2], the Tm turned out to be 54.2 °C.
The corresponding values for GTCGTCGAAAGACGAGAC ((((((....)))..))) are -10.8 kcal/mol and 49.8 °C.
As to GCTCAGCGAAAGCTTGGC ((..(((....)))..)), the folding enthalpy in data set [1] was -18.8 kcal/mol. The Tm in data set [2] was found to be 39.7 °C.
In the same order, the values of GGCGTCCGAAAGGAAGCC (((.(((....))).))) are -34.7 kcal/mol and 67 °C.
The corresponding values for GTTGTCGGAAACGATGAC ((..(((....)))..)) are -16 kcal/mol and 40.4 °C.
GTCTGCGAAAGCAGTGAC ((((((....)))..))): the folding enthalpy in data set [1] is -9.57 kcal/mol. The Tm in data set [2] came out at 40.5 °C.
The corresponding values for GATCCTCCAGAGGATC ((((((....)))))) are -35.5 kcal/mol and 55.5 °C.
In the same order, the values of GCACACGAAAGTGTCTGC ((((((....)))..))) are -15.3 kcal/mol and 42 °C.
For the sequence CGTGGCCGGAAACGGACG (((..(((....)))))), the folding enthalpy in data set [1] is -10.8 kcal/mol. The Tm in data set [2] came out at 44.2 °C.
In the same order, the values of GATCTCCAATGAGATC ((((((....)))))) are -34.2 kcal/mol and 51.3 °C.
GAGCGCGGAAACGCGCCC (.(((((....))))).): the folding enthalpy in data set [1] was -5.64 kcal/mol. Also, the Tm in data set [2] stood at 59.7 °C.
Consider GATCGGAAATCCGATC ((((((....)))))), for which the folding enthalpy in data set [1] is -44.8 kcal/mol. For the same sequence, the Tm in data set [2] was found to be 54.5 °C.
The corresponding values for GGGAACGAAAGTTAACCC ((((((....)))..))) are -19.8 kcal/mol and 35.1 °C.
In the same order, the values of GCTGTGCGAAAGCAGCGC ((..(((....)))..)) are -21 kcal/mol and 57.1 °C.
In the same order, the values of GTGGCCGAAAGGCTACAC ((((((....)))..))) are -13.5 kcal/mol and 58.2 °C.
As to GAAATCGGAAACGGTTTC ((((.((....)).)))), the folding enthalpy in data set [1] is -31.6 kcal/mol. Besides, in data set [2], the Tm was 46.5 °C.
Take GAGCTAGCGAAAGCTCTC (((..(((....)))))): the folding enthalpy in data set [1] was -17 kcal/mol. The Tm in data set [2] came to 45.3 °C.
